Measurements from publication PMC9425296 (Journal of the American Chemical Society, 2022).
*1 amine or outer side, *2 acyl side, *3 side chain or, on linkers, in order; H or OH if unused. Where a SMILES comes first, the peptide text is derived from it. Bridges are numbered along the chain shown (N, C = ends). [ ]: non-standard residue; d: D form. X1 = O=C([C@@H]1C[C@H](SCc2cccc(C[*:3])c2)CN1[*:1])[*:2]

Tests used:
[1] = test system: five human paralogs in the GABARAP/LC3 family (GABARAP, GABARAP-L1, GABARAP-L2, LC3A, LC3B); assay: FP binding across human LC3/GABARAP paralogs; conditions: fluorescein-tagged peptide
Procedure, shortened: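 Fluorescence polarization with N-terminally fluorescein-labelled peptides titrated against each recombinant protein (GABARAP, GABARAP-L1, GABARAP-L2, LC3A, LC3B). Kd values come from the FP binding data. Results are the average and standard error of the mean of three or more independent trials.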

[2] = test system: OVCAR8 cells (p62, LC3B, GABARAP); assay: Western blot of autophagy markers in OVCAR8 cells; format: cell-based; conditions: OVCAR8, 25 μM peptide plus 10 μM cisplatin, 48 h

Structure (SMILES): CC(C)C[C@H](NC(=O)[C@@H]1CSCc2cccc(c2)CS[C@H]2C[C@@H](C(=O)N[C@@H](Cc3ccc(O)cc3)C(=O)N[C@@H]([C@@H](C)O)C(=O)N[C@@H](Cc3c[nH]c4ccccc34)C(=O)N[C@@H](CCC(=O)O)C(=O)N1)N(C(=O)[C@H](C)NC(=O)[C@@H](N)CC(=O)O)C2)C(=O)N[C@@H](C)C(=O)N[C@@H](Cc1c[nH]c2ccccc12)C(=O)N1CCC[C@H]1C(N)=O [MP3-meta] (H-DA[X1]YTWECLAWP-NH2; thioether 3-8; N-terminus and C-terminus assumed)
- binding to GABARAP and GABARAPL1 (in words) [1]: low-to-mid nanomolar range
- binding to GABARAP-L2, LC3A and LC3B (in words) [1]: mostly in the micromolar range
- LC3B-I level compared to cells treated with cisplatin alone [2]: increased LC3B-I
